The source made the active and inactive calls.
Legend:
[1] = target: BMP-2-inducible protein kinase (Homo sapiens) (UniProt Q9NSY1); experiment: Binding affinity to BIKE assessed as change in thermal denaturation at 10 uM by thermal stability shift assay
In short: (§1)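 Each compound was screened across a kinase panel by thermal stability shift assay. The read-out was the shift in protein melting temperature (ΔTm, in °C) relative to the unliganded kinase. A ΔTm of 4.0 °C served as the hit cutoff.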

[2] = target: Serine/threonine-protein kinase PLK1 (Homo sapiens) (UniProt P53350); experiment: Binding affinity to PLK1 assessed as change in thermal denaturation at 10 uM by thermal stability shift assay; in short: as §1
[3] = target: T1, Cyclin-G-associated kinase (Homo sapiens) (UniProt O14976); experiment: Binding affinity to GAK assessed as change in thermal denaturation at 10 uM by thermal stability shift assay; in short: as §1
T1 sequence (whole entry): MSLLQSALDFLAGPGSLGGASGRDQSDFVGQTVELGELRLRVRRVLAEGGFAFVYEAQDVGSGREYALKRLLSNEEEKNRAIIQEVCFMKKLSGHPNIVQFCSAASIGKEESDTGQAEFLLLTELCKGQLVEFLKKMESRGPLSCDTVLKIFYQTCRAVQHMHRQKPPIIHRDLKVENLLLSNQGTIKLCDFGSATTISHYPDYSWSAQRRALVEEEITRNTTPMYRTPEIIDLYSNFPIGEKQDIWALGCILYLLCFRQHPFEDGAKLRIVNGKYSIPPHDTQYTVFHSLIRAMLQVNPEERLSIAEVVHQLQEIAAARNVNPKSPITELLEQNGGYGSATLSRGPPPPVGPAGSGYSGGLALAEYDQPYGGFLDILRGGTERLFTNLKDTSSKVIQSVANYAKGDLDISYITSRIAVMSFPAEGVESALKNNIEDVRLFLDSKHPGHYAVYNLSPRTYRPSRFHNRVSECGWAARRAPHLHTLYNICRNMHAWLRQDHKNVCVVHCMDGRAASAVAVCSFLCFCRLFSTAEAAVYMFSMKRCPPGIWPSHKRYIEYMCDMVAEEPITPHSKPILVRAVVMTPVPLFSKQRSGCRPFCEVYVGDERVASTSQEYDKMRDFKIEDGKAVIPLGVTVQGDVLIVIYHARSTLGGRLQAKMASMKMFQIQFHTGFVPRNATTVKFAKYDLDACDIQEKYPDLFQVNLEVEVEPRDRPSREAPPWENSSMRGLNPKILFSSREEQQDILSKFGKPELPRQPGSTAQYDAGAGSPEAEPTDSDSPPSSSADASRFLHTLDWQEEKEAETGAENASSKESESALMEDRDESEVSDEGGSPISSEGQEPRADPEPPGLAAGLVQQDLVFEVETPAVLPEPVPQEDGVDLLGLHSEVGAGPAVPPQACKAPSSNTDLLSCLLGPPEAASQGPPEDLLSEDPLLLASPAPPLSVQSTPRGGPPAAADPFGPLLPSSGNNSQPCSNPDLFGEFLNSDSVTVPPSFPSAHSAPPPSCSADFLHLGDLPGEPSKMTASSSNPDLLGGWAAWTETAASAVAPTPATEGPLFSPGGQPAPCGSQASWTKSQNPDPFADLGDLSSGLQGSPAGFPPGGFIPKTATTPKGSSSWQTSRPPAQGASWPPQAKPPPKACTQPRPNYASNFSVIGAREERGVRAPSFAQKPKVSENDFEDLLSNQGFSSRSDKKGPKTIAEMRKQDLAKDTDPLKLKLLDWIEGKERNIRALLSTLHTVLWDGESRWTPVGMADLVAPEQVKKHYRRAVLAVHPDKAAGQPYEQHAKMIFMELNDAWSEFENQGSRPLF

[4] = target: Tyrosine-protein kinase Fes/Fps (Homo sapiens) (UniProt P07332); experiment: Binding affinity to FES assessed as change in thermal denaturation at 10 uM by thermal stability shift assay; in short: as §1
[5] = target: T2, Myosin light chain kinase family member 4 (Homo sapiens) (UniProt Q86YV6); experiment: Binding affinity to SGK085 assessed as change in thermal denaturation at 10 uM by thermal stability shift assay; in short: as §1
T2 sequence (whole entry): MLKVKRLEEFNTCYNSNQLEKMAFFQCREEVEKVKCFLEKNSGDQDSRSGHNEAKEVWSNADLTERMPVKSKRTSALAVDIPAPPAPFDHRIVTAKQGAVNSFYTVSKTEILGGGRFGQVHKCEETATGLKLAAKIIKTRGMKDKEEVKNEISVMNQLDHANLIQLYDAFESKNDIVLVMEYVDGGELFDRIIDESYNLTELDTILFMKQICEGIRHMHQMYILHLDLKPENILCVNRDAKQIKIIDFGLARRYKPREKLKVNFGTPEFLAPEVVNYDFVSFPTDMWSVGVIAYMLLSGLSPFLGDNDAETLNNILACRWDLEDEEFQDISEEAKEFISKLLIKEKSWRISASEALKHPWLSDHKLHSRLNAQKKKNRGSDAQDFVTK

[6] = target: T3, cAMP-dependent protein kinase catalytic subunit PRKX (Homo sapiens) (UniProt P51817); experiment: Binding affinity to PRKX assessed as change in thermal denaturation at 10 uM by thermal stability shift assay; in short: as §1
T3 sequence (whole entry): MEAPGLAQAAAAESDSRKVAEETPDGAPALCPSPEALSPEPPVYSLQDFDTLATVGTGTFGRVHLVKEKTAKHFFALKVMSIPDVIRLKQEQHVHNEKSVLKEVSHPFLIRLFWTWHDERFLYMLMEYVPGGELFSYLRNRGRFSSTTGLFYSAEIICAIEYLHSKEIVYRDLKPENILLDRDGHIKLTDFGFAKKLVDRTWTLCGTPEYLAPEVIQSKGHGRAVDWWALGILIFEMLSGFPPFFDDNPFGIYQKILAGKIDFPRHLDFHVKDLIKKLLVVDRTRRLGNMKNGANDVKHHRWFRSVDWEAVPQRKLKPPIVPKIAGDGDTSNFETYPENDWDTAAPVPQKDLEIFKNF

[7] = target: Death-associated protein kinase 3 (Homo sapiens) (UniProt O43293); experiment: Binding affinity to N-terminus His6-tagged DAPK3 expressed in Escherichia coli BL21 (DE3) cells coexpressing pCOEX assessed as change in thermal denaturation at 10 uM by thermal stability shift assay
In short: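 DAPK3 was expressed in E. coli grown in TB with kanamycin and chloramphenicol at 37 °C, cooled to 25 °C, and induced with 0.5 mM IPTG. Binding was read as thermal-shift ΔTm in °C.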

[8] = target: Receptor-type tyrosine-protein kinase FLT3 (Homo sapiens) (UniProt P36888); experiment: Inhibition of FLT3 using ATP as substrate
Receptor-type tyrosine-protein kinase FLT3 (Homo sapiens), sequence (P36888 whole entry): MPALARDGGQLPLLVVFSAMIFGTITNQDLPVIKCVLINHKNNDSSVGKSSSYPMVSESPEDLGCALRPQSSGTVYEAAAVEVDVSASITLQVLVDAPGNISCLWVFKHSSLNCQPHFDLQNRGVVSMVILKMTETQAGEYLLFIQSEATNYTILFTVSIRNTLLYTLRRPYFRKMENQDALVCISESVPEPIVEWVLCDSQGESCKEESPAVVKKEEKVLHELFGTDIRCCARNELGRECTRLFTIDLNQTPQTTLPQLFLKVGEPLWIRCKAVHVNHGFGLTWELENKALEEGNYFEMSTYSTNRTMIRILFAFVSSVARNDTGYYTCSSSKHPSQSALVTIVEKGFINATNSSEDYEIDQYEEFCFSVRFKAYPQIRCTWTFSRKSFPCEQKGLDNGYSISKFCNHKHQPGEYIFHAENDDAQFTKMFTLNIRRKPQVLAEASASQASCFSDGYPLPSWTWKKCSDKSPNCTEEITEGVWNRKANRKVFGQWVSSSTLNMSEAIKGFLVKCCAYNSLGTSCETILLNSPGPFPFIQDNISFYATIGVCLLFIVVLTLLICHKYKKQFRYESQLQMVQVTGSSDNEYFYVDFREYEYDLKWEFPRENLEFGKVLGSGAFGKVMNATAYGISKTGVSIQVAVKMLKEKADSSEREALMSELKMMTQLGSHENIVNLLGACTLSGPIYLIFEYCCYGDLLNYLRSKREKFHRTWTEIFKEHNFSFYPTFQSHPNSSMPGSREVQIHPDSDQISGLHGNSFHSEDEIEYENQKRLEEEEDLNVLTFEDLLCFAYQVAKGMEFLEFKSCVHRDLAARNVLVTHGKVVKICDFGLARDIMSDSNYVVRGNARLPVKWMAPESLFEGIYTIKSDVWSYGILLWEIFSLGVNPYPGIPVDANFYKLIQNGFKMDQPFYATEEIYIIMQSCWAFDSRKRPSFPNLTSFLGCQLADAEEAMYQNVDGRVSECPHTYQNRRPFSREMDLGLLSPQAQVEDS

Death-associated protein kinase 3 (Homo sapiens), sequence (O43293 whole entry, looked up): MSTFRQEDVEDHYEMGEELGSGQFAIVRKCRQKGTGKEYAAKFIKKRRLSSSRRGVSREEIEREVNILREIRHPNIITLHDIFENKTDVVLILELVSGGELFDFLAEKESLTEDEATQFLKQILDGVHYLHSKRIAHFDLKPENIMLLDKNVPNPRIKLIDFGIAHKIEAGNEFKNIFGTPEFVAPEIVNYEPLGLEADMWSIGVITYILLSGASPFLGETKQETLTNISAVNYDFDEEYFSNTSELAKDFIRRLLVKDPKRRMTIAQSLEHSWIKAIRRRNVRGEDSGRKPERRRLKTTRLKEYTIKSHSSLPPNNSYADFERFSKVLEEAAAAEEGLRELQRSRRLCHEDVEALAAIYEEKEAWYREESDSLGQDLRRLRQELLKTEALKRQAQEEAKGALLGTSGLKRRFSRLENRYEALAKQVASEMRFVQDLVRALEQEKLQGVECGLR
Serine/threonine-protein kinase PLK1 (Homo sapiens), sequence (P53350 whole entry): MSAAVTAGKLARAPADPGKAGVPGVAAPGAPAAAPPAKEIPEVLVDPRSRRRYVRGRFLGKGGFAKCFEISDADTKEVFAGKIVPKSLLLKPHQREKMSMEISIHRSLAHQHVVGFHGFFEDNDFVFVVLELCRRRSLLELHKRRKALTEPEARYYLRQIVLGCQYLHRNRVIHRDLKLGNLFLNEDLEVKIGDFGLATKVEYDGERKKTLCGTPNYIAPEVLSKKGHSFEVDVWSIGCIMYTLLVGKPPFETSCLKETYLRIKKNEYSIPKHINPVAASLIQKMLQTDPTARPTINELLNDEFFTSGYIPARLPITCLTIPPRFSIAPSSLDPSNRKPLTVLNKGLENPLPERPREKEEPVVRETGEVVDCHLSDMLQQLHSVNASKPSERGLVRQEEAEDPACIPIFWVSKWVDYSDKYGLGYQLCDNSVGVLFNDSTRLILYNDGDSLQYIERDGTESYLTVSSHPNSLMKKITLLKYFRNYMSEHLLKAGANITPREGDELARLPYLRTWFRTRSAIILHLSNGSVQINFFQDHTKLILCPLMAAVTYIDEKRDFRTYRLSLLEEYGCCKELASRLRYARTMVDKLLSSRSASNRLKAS
Tyrosine-protein kinase Fes/Fps (Homo sapiens), sequence (P07332 whole entry): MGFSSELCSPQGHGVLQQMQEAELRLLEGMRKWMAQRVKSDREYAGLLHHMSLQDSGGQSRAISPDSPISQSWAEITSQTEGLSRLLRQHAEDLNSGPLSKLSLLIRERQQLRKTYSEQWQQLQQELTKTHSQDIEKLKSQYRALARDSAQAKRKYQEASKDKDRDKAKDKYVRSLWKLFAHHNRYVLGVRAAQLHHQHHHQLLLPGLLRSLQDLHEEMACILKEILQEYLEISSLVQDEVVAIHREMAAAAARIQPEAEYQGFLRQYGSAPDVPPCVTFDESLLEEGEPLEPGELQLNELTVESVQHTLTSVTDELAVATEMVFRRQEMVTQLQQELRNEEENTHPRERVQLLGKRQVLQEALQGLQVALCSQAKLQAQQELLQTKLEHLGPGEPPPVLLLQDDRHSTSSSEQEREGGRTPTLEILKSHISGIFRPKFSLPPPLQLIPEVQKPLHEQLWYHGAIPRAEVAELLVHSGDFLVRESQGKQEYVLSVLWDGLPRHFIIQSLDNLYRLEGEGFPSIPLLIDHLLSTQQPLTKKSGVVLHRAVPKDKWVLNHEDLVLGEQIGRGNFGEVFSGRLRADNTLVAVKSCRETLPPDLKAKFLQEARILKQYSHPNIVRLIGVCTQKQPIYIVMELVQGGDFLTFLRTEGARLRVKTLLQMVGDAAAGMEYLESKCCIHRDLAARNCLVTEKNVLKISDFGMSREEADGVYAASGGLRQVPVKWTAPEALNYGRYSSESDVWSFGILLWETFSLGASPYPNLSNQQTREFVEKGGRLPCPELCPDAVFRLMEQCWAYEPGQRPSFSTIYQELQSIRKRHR
BMP-2-inducible protein kinase (Homo sapiens), sequence (Q9NSY1 whole entry, looked up): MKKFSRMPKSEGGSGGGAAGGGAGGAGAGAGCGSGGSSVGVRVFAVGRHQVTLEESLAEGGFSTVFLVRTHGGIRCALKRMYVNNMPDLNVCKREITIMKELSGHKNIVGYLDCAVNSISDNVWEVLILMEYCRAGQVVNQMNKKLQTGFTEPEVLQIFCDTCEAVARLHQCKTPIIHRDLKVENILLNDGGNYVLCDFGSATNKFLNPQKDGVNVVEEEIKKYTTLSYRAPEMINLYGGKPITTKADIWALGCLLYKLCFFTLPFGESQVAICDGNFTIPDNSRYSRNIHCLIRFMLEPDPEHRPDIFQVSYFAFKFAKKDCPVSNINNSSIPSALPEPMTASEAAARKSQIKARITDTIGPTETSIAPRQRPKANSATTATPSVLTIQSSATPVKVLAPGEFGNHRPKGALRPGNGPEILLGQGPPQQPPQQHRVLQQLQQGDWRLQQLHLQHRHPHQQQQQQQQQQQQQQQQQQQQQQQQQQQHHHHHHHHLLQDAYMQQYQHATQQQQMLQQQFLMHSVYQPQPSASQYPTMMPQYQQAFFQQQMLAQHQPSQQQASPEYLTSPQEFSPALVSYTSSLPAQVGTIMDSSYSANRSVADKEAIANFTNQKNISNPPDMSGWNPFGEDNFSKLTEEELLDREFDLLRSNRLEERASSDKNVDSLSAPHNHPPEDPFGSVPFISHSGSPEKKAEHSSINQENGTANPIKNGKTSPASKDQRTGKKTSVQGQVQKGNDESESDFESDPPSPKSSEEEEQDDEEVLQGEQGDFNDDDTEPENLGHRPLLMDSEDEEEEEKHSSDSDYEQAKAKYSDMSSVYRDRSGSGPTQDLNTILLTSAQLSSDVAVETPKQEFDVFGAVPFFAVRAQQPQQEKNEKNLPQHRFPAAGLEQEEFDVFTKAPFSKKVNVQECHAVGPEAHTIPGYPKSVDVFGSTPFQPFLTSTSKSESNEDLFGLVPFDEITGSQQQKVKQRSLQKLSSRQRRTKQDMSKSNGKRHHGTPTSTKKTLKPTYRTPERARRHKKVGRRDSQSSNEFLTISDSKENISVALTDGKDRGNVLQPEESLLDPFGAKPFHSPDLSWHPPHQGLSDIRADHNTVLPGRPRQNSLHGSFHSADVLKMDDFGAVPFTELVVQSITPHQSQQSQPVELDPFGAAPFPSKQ

SMILES | ΔTm [1] | ΔTm [2] | ΔTm [3] | ΔTm [4] | ΔTm [5] | ΔTm [6] | ΔTm [7] | inhibition [8]
Cn1c2c(Cl)c(Cl)ccc2c2cc(N)[nH]c(=O)c21 | 5.2 °C | 1.4 °C | 4.3 °C | 0.4 °C | 2.9 °C | 0.8 °C | 2.6 °C | –
CC1(C)NC(=O)c2[nH]c3c(Cl)c(Cl)ccc3c2C1C#N (configuration not stated) | 1.2 °C | 4 °C | 2.5 °C | -0.2 °C | 3.1 °C | 1.2 °C | 2 °C | –
Cn1c2c(c3ccc(Cl)c(Cl)c31)C(CN)C(C)(C)NC2=O (racemic) | 1.7 °C | -0.6 °C | 0.7 °C | 0.3 °C | 0.2 °C | 3.3 °C | 3.6 °C | –
Cn1c2c(c3ccc(Cl)c(Cl)c31)C(C#N)C1(CCCC1)NC2=O (configuration not stated) | 1.3 °C | 1.3 °C | 1.2 °C | 0 °C | 0.1 °C | 0.7 °C | 1.5 °C | –
CN1CCC2(CC1)NC(=O)c1c(c3ccc(Cl)c(Cl)c3n1C)C2C#N (racemic) | 0.8 °C | 0.6 °C | 0.8 °C | 0.5 °C | 1.5 °C | 3.3 °C | 6.3 °C | inactive
Cn1c2c(c3ccc(Cl)c(Cl)c31)C(C#N)C1(CCOCC1)NC2=O (configuration not stated) | 2.3 °C | 0.8 °C | 1.3 °C | 0 °C | 0.5 °C | 1.4 °C | 3.1 °C | –
Cn1c2c(Cl)c(Cl)ccc2c2cn[nH]c(=O)c21 | 5.3 °C | 3.1 °C | 1.6 °C | 0.2 °C | 5.5 °C | 0.3 °C | 4 °C | –
Cn1c2c(c3ccccc31)C(C#N)C(C)(C)NC2=O (configuration not stated) | 1.1 °C | 3.2 °C | 0 °C | 0 °C | 1.7 °C | 0.5 °C | 0.6 °C | –

— ChEMBL document CHEMBL1944596, “7,8-dichloro-1-oxo-β-carbolines as a versatile scaffold for the development of potent and selective kinase inhibitors with unusual binding modes” (J Med Chem, 2012)
